For assay [1], the system named is Mus musculus. Briefly: Decrease in cyclin D1 level in tumor of BALB mouse allografted with mouse EAC cells at 3 mg/kg, ip for 5 days competitive ELISA relative to control. The assay is classed as functional, Ehrlich. More on the design: scale not given: the % may be the effect or the level left. As to conditions: route intraperitoneal. The gist of the method: (§1)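 Mice bearing s.c. Ehrlich tumours (2×10^5 EAC cells, grown 2 wk) were given daily i.p. saline, 3 or 6 mg/kg for 5 days. Tumours were excised, washed in cold saline and blotted, and a 10% homogenate was made in phosphate buffered saline. Cyclin D1 was measured by competitive ELISA with samples in duplicate. Mean ± SEM, n = 6.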

The subject of assay [2] is Ehrlich. Briefly: Antitumor activity against mouse EAC cells allografted in ip dosed BALB mouse assessed as tumor growth inhibition administered for 5 days. In kind it is functional, organism-based. The gist of the method:
(§2)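 Female BALB mice; Ehrlich ascites carcinoma cells, 2×10^5 cells/mouse in 0.2 ml saline, injected s.c. into the left hind leg and grown 2 wk. Daily i.p. saline (control), 3 or 6 mg/kg for 5 days. Caliper size V = 0.4×a(b)^2, taken just before the first dose and 24 h after the last. Mean ± SEM, n = 6; ANOVA with Tukey-Kramer.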

In assay [3] the test system is Mus musculus. Briefly: Decrease in cyclin D1 level in tumor of BALB mouse allografted with mouse EAC cells at 6 mg/kg, ip for 5 days competitive ELISA relative to control. The assay is classed as functional, Ehrlich. The arrangement: scale not given: the % may be the effect or the level left. As to conditions: route intraperitoneal. The gist of the method: as §1
(An ELISA detects its analyte on a solid surface through an enzyme-linked reagent.)

Assay [4] has as its system Ehrlich. Briefly: Antitumor activity against mouse EAC cells allografted in BALB mouse assessed as tumor growth inhibition at 6 mg/kg, ip for 5 days relative to control. In kind it is functional. As to conditions: 120 h, route intraperitoneal, read-out: TGI. The gist of the method: as §2
For assay [5], the system named is Mus musculus. Briefly: Increase in GSK-3beta level in tumor of BALB mouse allografted with mouse EAC cells at 3 mg/kg, ip for 5 days by competitive ELISA relative to control. The assay is classed as functional, Ehrlich. The settings on record: route intraperitoneal. The gist of the method: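 Female BALB mice bearing subcutaneous EAC tumours (2×10^5 cells in left hind leg, grown 2 wk). Dosed i.p. daily for 5 days; controls received saline. Excised tumours washed in cold saline and homogenised at 10% in PBS. GSK-3β measured by competitive ELISA, samples in duplicate. Change versus untreated controls, mean ± SEM, n = 6.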

Assay [6] is described as follows: Growth inhibition of human HCT15 cells at 10 uM after 48 hrs by sulforhodamine B assay relative to control. As to conditions: HCT-15, 48 h, read-out: GI. In kind it is functional. The essentials:
(§3)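 NCI-60 primary screen at a single dose of 10 µM with 48 h continuous exposure. Growth or viability read by sulforhodamine B protein staining and expressed as percent growth inhibition versus untreated cells.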
Background: The SRB assay estimates cell density from bound dye.

Another assay concerns 786-0. Briefly: Growth inhibition of human 786-0 cells at 10 uM after 48 hrs by sulforhodamine B assay relative to control. In kind it is functional. As to conditions: 786-0, 48 h, read-out: GI. The gist of the method:
as §3

For a further assay, the system named is IGROV-1. Briefly: Growth inhibition of human IGROV1 cells at 10 uM after 48 hrs by sulforhodamine B assay relative to control. In kind it is functional. As to conditions: IGROV-1, 48 h, read-out: GI. The essentials: as §3
For another assay, the system named is U-251. Briefly: Growth inhibition of human U251 cells at 10 uM after 48 hrs by sulforhodamine B assay relative to control. In kind it is functional. The settings on record: U-251, 48 h, read-out: GI. The gist of the method: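 NCI-60 primary single-dose screen at 10 µM with continuous 48 h exposure. Cell viability/growth read by sulforhodamine B protein staining. Reported as percent growth inhibition relative to untreated cells.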

Another assay relates to K562. Briefly: Growth inhibition of human K562 cells at 10 uM after 48 hrs by sulforhodamine B assay relative to control. The settings on record: K562, 48 h, read-out: GI. The assay is classed as functional. The gist of the method: as §3
The subject of another assay is HT-29. Briefly: Growth inhibition of human HT-29 cells at 10 uM after 48 hrs by sulforhodamine B assay relative to control. In kind it is functional. The settings on record: HT-29, 48 h, read-out: GI. The gist of the method:
as §3

The nature of assay [7]: Growth inhibition of human RXF393 cells at 10 uM after 48 hrs by sulforhodamine B assay relative to control. In kind it is functional. As to conditions: RXF 393, 48 h, read-out: GI. The gist of the method: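 NCI-60 primary screen at a single 10 µM dose. Continuous 48 h exposure, with growth or viability estimated by sulforhodamine B protein staining. Reported as percent growth inhibition of treated cells relative to untreated growth.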

Assay [8] in a line: Growth inhibition of human HOP92 cells at 10 uM after 48 hrs by sulforhodamine B assay relative to control. In kind it is functional. The settings on record: HOP-92, 48 h, read-out: GI. The essentials:
as §3

Regarding `COc1c2occc2c(OC)c2c(=O)c(CN3CCOCC3)c(/C=C/c3ccc(N(C)C)cc3)oc12`, the Activity is given as 40.6% with Mus musculus [1], 59.1% with Mus musculus [3] and 101.5% in the assay with Mus musculus [5]. Further, the TGI entry in the assay on Ehrlich [2] was “Dose-dependent effect”. In addition, in the assay on Ehrlich [4], the inhibition in vivo at 6 mg/kg came to 57.1%. Moreover, the inhibition of growth at 10 µM in assay [6] stood at 67%; with 786-0, 95%; with IGROV-1, 78%; in the assay with U-251, 69%; with K562, 84%; in the assay with HT-29 it was 82%.

`C=CCc1c2c(c(OC)c3ccoc13)C(=O)/C(=C/c1ccccc1OC)O2`: in assay [7], the inhibition of growth at 10 µM was 75%.

On to `COc1c2occc2c(OC)c2c(=O)c(CN3CCOCC3)c(/C=C/c3ccc(Cl)cc3)oc12`, for which the inhibition of growth at 10 µM in assay [8] worked out at 95%.

The values above are taken from ChEMBL document CHEMBL3286372, “Design, synthesis and structure-activity relationship of novel semi-synthetic flavonoids as antiproliferative agents” (2014).
